Changes are numbered by the printed parent chain.
Experiments:
MAGE-A4 [1] = biological target: T1, MAGE-A4 (Homo sapiens, UniProt P43358); experiment: MALDI-MS covalent modification of MAGE-A4; format: binding
T1 sequence (P43358 1-317): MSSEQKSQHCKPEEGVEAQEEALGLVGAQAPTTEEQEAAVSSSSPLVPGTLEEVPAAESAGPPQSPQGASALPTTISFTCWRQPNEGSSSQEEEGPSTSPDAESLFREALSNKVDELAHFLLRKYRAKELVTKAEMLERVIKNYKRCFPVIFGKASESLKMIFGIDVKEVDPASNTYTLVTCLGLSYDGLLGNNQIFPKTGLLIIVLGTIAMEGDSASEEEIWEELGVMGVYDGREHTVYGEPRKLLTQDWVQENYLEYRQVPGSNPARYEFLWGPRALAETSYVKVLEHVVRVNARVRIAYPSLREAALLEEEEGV
Summary of the method: (§1)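 MAGE-A4 wild type or its C80A mutant was incubated with each peptide, and the intact protein was analysed by MALDI-MS for covalent adducts. L-Ala and D-Ala variants of each peptide, in which the dehydroalanines are replaced, were run in parallel.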

RAD18-MAGE-A4 complex = biological target: T2, RAD18-MAGE-A4 complex (Homo sapiens, UniProt P43358); experiment: Co-immunoprecipitation of the RAD18-MAGE-A4 complex in cell lysates; details: 10 μM peptides
T2 sequence (P43358 1-317): T1 sequence (P43358 1-317)
Summary of the method: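 Read-out is Western blotting of MAGE-A4 co-immunoprecipitated with RAD18 from cell lysates. Peptides were tested at 10 μM, alongside a peptide included as a negative control.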

MAGE-A4 C80A [2] = biological target: T3, MAGE-A4 C80A (Homo sapiens, UniProt P43358, C80A); experiment: TR-FRET between AF647-MTP-1 and MAGE-A4 C80A; format: binding; details: TR-FRET vs AF647-MTP-1
T3 sequence (P43358 1-317 C80A): T1 sequence (P43358 1-317) with C80A

MAGE-A4 C80A [3] = biological target: T3, MAGE-A4 C80A; experiment: MALDI-MS covalent modification of MAGE-A4 C80A mutant; format: binding
Summary of the method: as §1

MAGE-A4 [4] = biological target: T1, MAGE-A4; experiment: TR-FRET between AF647-MTP-1 and MAGE-A4; format: binding
Summary of the method: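 Time-dependent TR-FRET measured displacement of AF647-labelled MTP-1 peptide tracer from MAGE-A4 (and from MAGE-A4 C80A) by covalent peptides. IC50 values were calculated from the resulting TR-FRET curves.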

MAGE-A4 [5] = biological target: T1, MAGE-A4; experiment: Mass dilution TR-FRET assay for kinetic parameters; format: binding

- covalent modification of MAGE-A4 (MAGE-A4 [1]): modify MAGE-A4
- disruption of MAGE-A4 pulldown with RAD18 (RAD18-MAGE-A4 complex): able to disrupt MAGE-A4 pulldown
- covalent modification of MAGE-A4 C80A mutant (MAGE-A4 C80A [3]): did not label
- IC50 (MAGE-A4 [4]; after 1 hour): 9 nM
- Ki (MAGE-A4 [5]): 7.3 ± 1.1 nM
- inactivation efficiency (kinact/KI) (MAGE-A4 [5]): 8.17e+06 ± 867000 M⁻¹ s⁻¹
- kinact (MAGE-A4 [5]): 3.4 ± 0.3 min⁻¹
Substance: MCP1
- IC50 / activity in the presence of MAGE-A4 C80A (MAGE-A4 C80A [2]): fell in between those of their L- and D-Ala mutants
- change in potency over time (MAGE-A4 [4]; time-dependent TR-FRET): small yet significant increases in potency over time
